The text below walks through data of ChEMBL document CHEMBL1154792, “chi-Conopeptide pharmacophore development: toward a novel class of norepinephrine transporter inhibitor (Xen2174) for pain” (J Med Chem, 2009).

The structures appear in SMILES notation.

This series is filed under the species Rattus norvegicus. Briefly: Toxicity in CCI rat pain model assessed as side effects. Particulars: in vivo. Type of series: organism-based. The method in brief: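 Rats with unilateral sciatic chronic constriction injury received a single intrathecal bolus via an implanted cannula 14 days after surgery, with morphine and vehicle as comparators. Compound-related behavioural observations were recorded alongside von Frey paw-withdrawal testing. Three animals per analogue.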

Consider `CC(C)C[C@@H]1NC(=O)[C@H](CCCCN)NC(=O)[C@H](Cc2ccc(O)cc2)NC(=O)CNC(=O)[C@@H]2CSSC[C@H](NC1=O)C(=O)N[C@@H](Cc1cnc[nH]1)C(=O)N1CC[C@H](O)[C@H]1C(=O)N[C@H](C(=O)O)CSSC[C@H](NC(=O)[C@@H](NC(=O)CNC(=O)[C@@H](N)CC(N)=O)C(C)C)C(=O)N2`, for which the Activity entry was “Toxic”.
